Hits are enriched below; roughly 3.1% of the tested compounds scored in any of these assays.
EWS-Fli block: inhibitors of EWS/Fli oncoprotein transcriptional activity; A673 NR0B1-luciferase reporter, viability-normalised; 0.67% of 350,000 active; AID 651661; inhibition, % at 12.6 µM;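 active means mean inhibition of at least 50% after viability correction, with every replicate also passing that limit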;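 further: firefly luciferase signal divided by Alamar Blue viability fluorescence both relative to DMSO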
FGF22 binding: binders of recombinant human FGF22 by thermal shift; 1.5% of 340,000 active; activity (Tm shift, normalised), % at 9.99 µM; SYPRO orange fluorescence; percent of sucrose octasulfate shift, DMSO zero; AID 651658;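 active means mean Tm shift, scaled 0 neutral to 100 positive control, at about 1.3% or above, every replicate too, limit read from the data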
Target sequence (Q9HCT0 whole entry, looked up): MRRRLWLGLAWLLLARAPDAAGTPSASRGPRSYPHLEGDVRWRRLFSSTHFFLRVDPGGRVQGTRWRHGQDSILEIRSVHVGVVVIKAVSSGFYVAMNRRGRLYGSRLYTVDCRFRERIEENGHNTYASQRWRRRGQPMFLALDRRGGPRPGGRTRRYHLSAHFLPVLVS
PGC1a acetyl inh: modulators of PGC1a acetylation. AID 651687. 0.17% of 350,000 active. U2OS PGC1a acetylation, AlphaScreen anti-acetyl-lysine; with virally co-expressed GCN5 acetyltransferase. inhibition, % at 15.6 µM;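 active means every replicate shows inhibition of at least 40%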;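 further: 0% = neutral control wells and 100% = positive control wells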
PAX8 inh HTS: inhibitors of PAX8 transcriptional activity in RMG-I cells | inhibition, % at 12.6 µM | 1.2% of 360,000 active | RMG-I TPO-luciferase reporter, SteadyGlo, 24 h;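 active means mean replicate inhibition at least 60% with every replicate also reaching 60%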;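 further: luciferase light reporting Pax8 driven TPO promoter activity; plate controls were median of neutral control wells for no effect and mitoxantrone controls for full effect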
Env fusion inh: inhibitors of HIV Env-mediated cell fusion. HeLa-JRFL Env/CEM21 cell fusion, luciferase. inhibition, % at 12.3 µM. 1.1% of 360,000 active;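 active means mean replicate inhibition score of at least 50 and every replicate individually at or above 50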;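 further: 0% = plate neutral controls and 100% = maraviroc near 300 nM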
FN deposit inh: fibronectin deposition inhibition. 0.086% of 350,000 active. AID 743247. AH1F fibroblasts, Alexa488-fibronectin deposition fluorescence, overnight. inhibition, % at 12.6 µM;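 active means mean inhibition across replicates of 30% or more, regardless of how many single replicates reach that level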;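 further: positive control wells lacked labelled fibronectin entirely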
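Assay system: AH1F fibroblasts / Quantity: 10000 cells per well / Medium: DMEM plus 2% serum, read in PBS / Reagent: labelled fibronectin 24 nM / Dosing: single dose, pinned / Times: 1 h cell attachment, overnight exposure to compound and label / Signal: fluorescence, ex 485 nm, em 525 nm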
* hit, by the source's call; / = not tested or not shown; [ ] = dose if it differs, or a comment.

SMILES	EWS-Fli block	FGF22 binding	PGC1a acetyl inh	PAX8 inh HTS	Env fusion inh	FN deposit inh
O=C(C[C@H]1C=C[C@H](NC(=O)Cc2cccnc2)[C@H](CO)O1)Nc1ccc(-c2ccccc2)cc1	-3	/	/	9	/	1
Nc1ccn(C2OC(CO)C(O)C2F)c(=O)n1 (stereo unspecified)	-14	0	12	1	75*	-4
C[C@@H]1CCCCO[C@H](CN(C)Cc2ccc(C(=O)O)cc2)[C@@H](C)CN([C@H](C)CO)C(=O)c2cc(NC(=O)Nc3ccc(C(F)(F)F)cc3)ccc2O1	-7	0	-1	-14	9[16.7 µM]	/
CSCCC(NS(=O)(=O)c1ccc2c(c1)oc(=O)n2C)C(=O)NC1CCN(Cc2ccccc2)CC1 (stereo unspecified)	6	0	-1	12	-2	/
NC(N)=Nc1nc(-c2ccccc2)c2ccccc2n1	1	0	0	20	-4	-10
O=c1ccc(=O)n(CCc2ccccn2)[nH]1	3	0	/	-24	4	3
CC(C)OCCCNC(=O)Cc1ccc(F)cc1	-5	43*	/	-6	6	2
O=C1CN(CCN2CC(=O)N(Cc3ccccc3)C(=O)C2)CC(=O)N1Cc1ccccc1	6	44*	-6	-17	/	9
Cc1cc(=O)[nH]c(=O)n1Cc1ccccc1	-10	43*	28	5	0	-5
Nc1ccc[n+](CC(=O)c2ccccc2)c1	17	0	12	-5	5	11
COc1ccc(O)c(C(c2c(C)[nH][nH]c2=O)c2c(C)[nH][nH]c2=O)c1	10	-1	13	97*	3	2
Cc1ccc(-c2n[nH]c(=S)n2/N=C/c2cccn2C)cc1	/	/	50*	/	/	/
COc1cccc(CN2CCN(Cc3cc4ccccc4[nH]3)CC2CCO)c1 (stereo unspecified)	6	0	-9	29	-9	9
CO[C@@H]1CN(C)C(=O)c2cc(NC(=O)Nc3ccccc3)ccc2OC[C@@H](C)N(C(=O)CC2CC2)C[C@H]1C	4	/	-3	3	-2[16.7 µM]	-10
Cc1noc(C)c1NC(=O)Nc1ccc2c(c1)C(=O)N([C@H](C)CO)C[C@@H](C)[C@H](CN(C)Cc1ccc(C(=O)O)cc1)OCCCC[C@@H](C)O2	-1	0	9	6	-12[16.7 µM]	/
CCOC(=O)CNC(=O)c1sc2ncnc(N3CCc4ccccc4C3)c2c1C	5	0	1	/	/	/
COc1ccccc1[C@@H]1C(c2ccccc2)=NN(c2ccccc2)[C@H]1C(=O)N1CCOC1=O	5	0	-4	5	37	/
CCN1C(=O)CCCc2ccccc21	-4	0	68*	2	-8	/
COc1cccc(Nc2nnc(SCC(=O)N(CC(C)C)CC(C)C)s2)c1	/	/	-4	/	/	/
COc1cccc(NC(=O)N2CC(=O)N3[C@H](CO)[C@H](c4ccc(C#CCC5CCCC5)cc4)[C@@H]3C2)c1	-4	0	0	1	/	-10
O=C(Nc1cccc(F)c1)N1CCCCN2[C@@H](CO)[C@@H](c3ccc(-c4ccncc4)cc3)[C@@H]2C1	4	/	-8	110*	/	/
CC[C@H]1C(c2ccc(F)cc2)=NN(c2ccccc2)[C@@H]1CO	-14	0	-9	-8	60*	9
Clc1ccccc1/C=C/c1nc(-c2ccccn2)no1	67*	0	6	45	20	15
Cc1nnsc1Sc1ccccc1	2	43*	6	7	-11	7
O=C(C1CCC1)N1CC[C@@H]2[C@H](CO)Nc3ccc(Br)cc3[C@@H]21	1	/	7	/	/	-5
SMILES	EWS-Fli block	FGF22 binding	PGC1a acetyl inh	PAX8 inh HTS	Env fusion inh	FN deposit inh
O=C(Cc1cccc2ccccc12)NN1C(=O)CSC1=S	3	44*	2	17	-7	3
COCC#Cc1ccc2c(c1)O[C@H](CN(C)Cc1ccc(F)cc1)[C@@H](C)CN([C@@H](C)CO)S2(=O)=O	25	0	-8	/	-6[16.7 µM]	-7
C[C@H]1CN([C@@H](C)CO)C(=O)c2cccc(NS(=O)(=O)c3cn(C)cn3)c2O[C@@H]1CN(C)CC1CC1	-3	0	-5	/	1[16.7 µM]	/
Nc1ccccc1-c1ccc(Cl)cc1	7	0	/	-1	0	-1
CC1=C(C(=O)Nc2cccc([N+](=O)[O-])c2)C2(CCC(C)CC2)OC1=O (stereo unspecified)	-5	44*	/	-21	-8	4
O=[N+]([O-])c1ccc(NN=C(C2CC2)C2CC2)c([N+](=O)[O-])c1	7	0	4	12	/	9
C[C@H](CO)N1C[C@H](C)[C@H](CN(C)C(=O)Nc2ccccc2)OCc2cnnn2CCCC1=O	-9	0	12	1	-10	-9
C[C@@H]1CCCCO[C@H](CN(C)C(=O)Nc2ccccc2)[C@@H](C)CN([C@@H](C)CO)C(=O)c2cc(NS(=O)(=O)c3cn(C)cn3)ccc2O1	-3	1	6	-11	-39[16.7 µM]	3
FC(F)(F)c1cc(CCN2CCNC[C@@H]2CC2CCCCC2)cc(C(F)(F)F)c1	55*	0	-28	11	85*	-4
COc1cc(OC)c(S(=O)(=O)NC(C)C)cc1S(=O)(=O)NC(C)C	-2	43*	6	-1	-13	15
C[C@H]1CCCCO[C@@H](CN(C)CC2CCCCC2)[C@@H](C)CN([C@@H](C)CO)C(=O)c2cc(NC(=O)Nc3ccc(F)cc3)ccc2O1	24	0	-15	41	38[16.7 µM]	/
COC(=O)c1ccc(N)c(CS(=O)(=O)c2ccc(Cl)cc2)c1	3	0	2	-7	7	0
CN(C)S(=O)(=O)c1ccc(C(=O)OCc2ccc([N+](=O)[O-])cc2)cc1	-15	44*	/	19	8	-6
C[C@H]1CCCCO[C@H](CN(C)Cc2ccncc2)[C@@H](C)CN([C@@H](C)CO)C(=O)c2cc(NC(=O)Nc3ccc(C(F)(F)F)cc3)ccc2O1	9	-2	4	58	13[16.7 µM]	/
COC(=O)[C@@H]1[C@@H](CO)[C@@H]2Cn3c(ccc(-c4ccccc4)c3=O)[C@@H]2N1C(=O)CC1CC1	-4	-1	/	-9	5[16.7 µM]	/
COc1cc(-c2nc3oc4ccccc4c(=O)c3c(=O)n2Cc2ccco2)cc(OC)c1OC	/	/	3	31	92*	-8
CN1CCN(c2ccc(NC(=O)N3CCc4ccccc43)cc2)CC1	62*	0	-9	49	19	3

High-throughput results as filed in PubChem BioAssay.
